Compound activity (PubChem)
bIAP inhibitor: intestinal alkaline phosphatase (bovine) inhibition | purified bovine IAP, CDP-star luminescence, 30 min | AID 1019 | inhibition, % at 20 µM | 190,000 tested, under 10 active;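 active = over 50% inhibition of intestinal alkaline phosphatase at 20 µM in the single-dose screen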
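test system = bovine IAP enzyme | medium = DEA buffer 100 mM, pH 9.8, with MgCl2 1.0 mM, ZnCl2 0.02 mM | detection = luminescence | dosing = single compound dose of 20 µM, 2% DMSO final | incubation = 30 min reaction at room temperature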
bIAP act: increases bovine intestinal alkaline phosphatase activity; 0.17% of 200,000 active; purified bovine IAP, CDP-star luminescence, 30 min; stronger effect = higher value; fold of DMSO-control signal, blank-subtracted; activation factor at 20 µM;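 active = activation factor of 2 or more at 20 µM, a signal rise over negative controls twice the positive control's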
mIAP act: increases mouse intestinal alkaline phosphatase activity; activation factor at 10 µM; muIAP, CDP-Star luminescence, 30 min; stronger effect = higher value; 1 = vehicle-only enzyme signal, 0 = enzyme-free wells; 0.24% of 330,000 active;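 active = activation factor of at least 2 at 20 µM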
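Assay system: mouse IAP enzyme; reagent: chemiluminescent substrate CDP-Star; dosing: test compounds delivered from DMSO solution; schedule: 30 min at room temperature; measured by: luminescence from enzymatic CDP-Star hydrolysis; controls: DMSO-only wells and no-enzyme negative control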
mIAP inh: mouse IAP inhibition; inhibition, % at 10 µM; AID 2806; 0.2% of 330,000 active; purified mouse IAP, CDP-Star luminescence, 30 min;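 active = inhibition of at least 40% at 10 µM in the primary screen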
hIAP act: increases human intestinal alkaline phosphatase activity; AID 2524; 0.16% of 330,000 active; activation factor at 10 µM; purified human IAP, CDP-Star luminescence, 30 min; stronger effect = higher value; 1 = vehicle-only enzyme, 0 = enzyme-free background; P09923;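 active = activation factor of the enzyme at least 2-fold when tested at 20 µM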
Target sequence (P09923 whole entry, looked up): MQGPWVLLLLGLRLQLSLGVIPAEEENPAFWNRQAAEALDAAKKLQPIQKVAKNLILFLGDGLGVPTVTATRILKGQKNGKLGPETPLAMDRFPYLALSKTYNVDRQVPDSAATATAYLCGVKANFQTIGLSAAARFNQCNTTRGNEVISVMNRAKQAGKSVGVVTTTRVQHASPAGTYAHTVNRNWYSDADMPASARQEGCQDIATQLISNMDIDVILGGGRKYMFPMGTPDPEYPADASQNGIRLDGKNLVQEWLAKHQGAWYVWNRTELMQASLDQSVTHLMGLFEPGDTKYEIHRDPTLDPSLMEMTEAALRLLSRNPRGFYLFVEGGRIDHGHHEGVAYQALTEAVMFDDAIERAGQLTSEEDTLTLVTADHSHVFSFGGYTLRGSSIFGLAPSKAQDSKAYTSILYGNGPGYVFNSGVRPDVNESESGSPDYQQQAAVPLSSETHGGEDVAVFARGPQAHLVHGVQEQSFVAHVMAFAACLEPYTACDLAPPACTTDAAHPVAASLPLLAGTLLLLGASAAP
hIAP inh: blocks human intestinal alkaline phosphatase; P09923; purified IAP, CDP-Star luminescence, 30 min; inhibition, % at 10 µM; 0.12% of 330,000 active; AID 2544;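 active = inhibition reaching a set limit with compound at 10 µM in the primary screen, cut at about 35% in these data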
mIAP inh confirm: mouse IAP inhibition confirmation; shares compounds with mIAP inh; purified mouse IAP, CDP-Star luminescence, 30 min; inhibition, % at 10 µM; 4.7% of 11,000 active; AID 434971;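 active = inhibition of at least 40% at 10 µM in either of the two replicates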
Hits are given with their value; 0 = inactive; - = not tested or not shown. Hits are enriched below; roughly 0.77% of the tested compounds scored in any of these assays.

SMILES | bIAP inhibitor | bIAP act | mIAP act | mIAP inh | hIAP act | hIAP inh | mIAP inh confirm
COc1ccc(Cl)cc1NC(=S)NCCC(c1ccccc1)c1ccccc1 | 0 | 0 | 3.98 | 0 | 0 | 0 | 0
O=C(CCN1C(=O)/C(=C/c2ccccc2)SC1=S)NC1CCS(=O)(=O)C1 (centres undefined) | - | - | 0 | 0 | 0 | 0 | -
Oc1ccc(-c2csc(Nc3cccc4ccccc34)n2)cc1O | - | - | 0 | 63.3 | 0 | 0 | 80.0
Cc1cccc(NC(=O)NC(C)CCc2ccccc2)c1 (centres undefined) | 0 | 0 | 2.8 | 0 | 0 | 0 | 0
NN1C(=O)/C(=C\c2ccco2)SC1=S | - | - | 0 | 78 | 0 | 0 | 86
O=C(Nc1cccc(Cl)c1)Nc1nc(-c2ccc(Cl)cc2)cs1 | 0 | 0 | 2.88 | 0 | 0 | 0 | 0
C#CCOCCOCCOCCNc1nc(N2CCN(C(=O)CCCCCCCCCCNC(=O)[C@H]([C@@H](C)CC)n3cc(CCCCCN)nn3)CC2)nc(N2CCN(C(=O)CCCCCCCCCCNC(=O)[C@@H]([C@H](C)CC)n3cc(CCCCCN)nn3)CC2)n1 | - | - | 6.6 | 0 | 0 | 0 | 0
C=C(C)c1cccc(C(C)(C)NC(=O)Nc2ccc(C(N)=O)cc2)c1 | 0 | 0 | 2.23 | 0 | 0 | 0 | 0
FC(F)Oc1ccc(NC(=S)NC2CCSc3ccccc32)cc1 (centres undefined) | - | - | 5.1 | 0 | 0 | 0 | 0
Cc1ccc(N2C(=O)/C(=C\c3ccco3)SC2=S)cc1 | 0 | 0 | 0 | 55.0 | 0 | 0 | 64.5
Oc1cccc(O)c1O | - | - | 0 | 52 | 0 | 0 | 58
O=C(NC1CCSc2ccccc21)c1cccc(OC(F)F)c1 (centres undefined) | - | - | 0 | 0 | 0 | 0 | -
Cc1ccc(C)c(S(=O)(=O)Nc2ccc(O)c(Sc3ncn[nH]3)c2)c1 | - | - | 0 | 74.8 | 0 | 0 | 81.7
CC(C)C(c1nnnn1Cc1ccc(F)cc1)N1CCC(C(N)=O)CC1 (centres undefined) | 0 | 0 | 0 | 0 | 0 | 0 | -
COc1ccc(CCNC(=O)COC(=O)CCC(=O)c2ccc(F)cc2)cc1OC | 0 | 0 | 0 | 0 | 0 | 0 | -
Nc1nnc(CC(=O)N/N=C/c2cc([N+](=O)[O-])cc(Br)c2O)s1 | 0 | 0 | 0 | 47.5 | 0 | 0 | 46.5
CCCCNC(=O)Nc1ccc2c(c1)N(C)C(=O)c1ccccc1S2 | - | - | 2.71 | 0 | 0 | 0 | 0
CC(C(=O)O)N1C(=O)/C(=C/C=C/c2ccco2)SC1=S (centres undefined) | 0 | 0 | 0 | 53.6 | 0 | 0 | 57.9
CC(=O)Oc1cc(C(=O)OCC(=O)N2CCc3ccccc3C2)cc(OC(C)=O)c1OC(C)=O | - | - | 0 | 45.5 | 0 | 0 | 51.2
O=C(CCCN1C(=O)/C(=C/c2ccco2)SC1=S)Nc1ccccc1C(=O)O | - | - | 0 | 69 | 0 | 0 | 62
CC1CC(C)CN(S(=O)(=O)c2cccc(C(=O)N3CCN(c4ccc(F)cc4)CC3)c2)C1 (centres undefined) | - | - | 0 | 0 | 0 | 0 | -
O=C(/C=C/c1ccco1)NC(=S)Nc1ccccc1O | 0 | 0 | 0 | 45.5 | 0 | 0 | 53.7
CC(=O)Nc1ccc(NC(=O)Nc2ccc3c(c2)N(C)C(=O)CS3)cc1 | 0 | 0 | 0 | 0 | 0 | 0 | -
Cc1cccc(CN2CCC(C(=O)Nc3cccc(-c4cccc(F)c4)c3)CC2)n1 | - | - | 0 | 0 | 0 | 0 | -
Cc1ccc(NC(=O)NCC2CCN(Cc3cccc(Cl)c3)CC2)cc1Cl | 0 | 0 | 4.21 | 0 | 0 | 0 | 0
SMILES | bIAP inhibitor | bIAP act | mIAP act | mIAP inh | hIAP act | hIAP inh | mIAP inh confirm
COc1cccc(NC(=O)NC2CCCCCCC2)c1 | - | - | 2.05 | 0 | 0 | 0 | 0
NS(=O)(=O)c1ccc2c(c1)oc(=O)c1cc(S(N)(=O)=O)ccc12 | 0 | 0 | 0 | 47.8 | 0 | 0 | 56.6
Cc1ccccc1C(=O)N1CCC(C(=O)Nc2ccc(S(=O)(=O)N3CCCCC3)cc2)CC1 | - | - | 0 | 0 | 0 | 0 | -
O=C(O)CCCN1C(=O)/C(=C\c2ccco2)SC1=S | 0 | 0 | - | - | - | - | -
CSc1ccc(CN2CCC(n3nccc3NC(=O)CCCc3ccccc3)CC2)cc1 | - | - | 2.71 | 0 | 0 | 0 | 0
Cc1nc2c3ccccc3nc(NNC(=O)CCC(=O)N3CCN(c4ccc(F)cc4)CC3)n2n1 | - | - | 0 | 0 | 0 | 0 | -
Nc1c(C(=O)Nc2ccc(Br)cc2)sc2nc(-c3ccco3)ccc12 | 0 | 0 | 0 | 0 | 0 | 0 | -
O=[N+]([O-])c1ccccc1NC(=S)N/N=C/c1ccc(O)c(O)c1 | 0 | 0 | 0 | 75 | 0 | 0 | 72
COc1ccc(OC)c(NC(=S)NCc2ccccc2OC)c1 | 0 | 0 | 0 | 0 | 0 | 0 | -
Nc1ccc(C(=O)OCC(=O)N2c3ccccc3Sc3ccccc32)cc1[N+](=O)[O-] | 0 | 0 | - | - | - | - | -
